Calls of active or inactive are those of the source. The rule behind the calls is not given here.
What was measured:
[1] = target: T1, Cyclin-dependent kinase 4/cyclin D1 (Homo sapiens) (UniProt P11802+P24385); assay: Inhibition of recombinant human N-terminal GST-tagged CDK4 (S4 to E303 residues)/Cyclin D1 (Q4 to I295 residues) expressed in sf9 cells at 10 uM using RBCTF as substrate measured after 1 hr by ADP-glo luminescence assay relative to control
Calu-1 = assay: Cell cycle arrest in human Calu1 cells assessed as increase in accumulation at S phase at 1.8 uM treated 18 hrs post serum-starvation measured after 18 hrs in presence of fresh medium containing FBS by propidium iodide staining based flow cytometry relative to control; type: functional
[2] = target: T1, Cyclin-dependent kinase 4/cyclin D1 (Homo sapiens); assay: Inhibition of CDK4/cyclin D1 in human T47D cells assessed as reduction in phosphorylation of pRb at Ser780 residues at 0.75 to 1.5 uM measured after 18 hrs by Western blot analysis; type: cell-based
Procedure, shortened: (§1)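 T47D cells left untreated or treated 18 h at 0.75 or 1.5 µM. Western blots probed with phospho-specific pRb antibodies (Ser780, Ser795, Ser807/811) and a total-pRb antibody; HRP-conjugated secondary for detection.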

T47D [3] = assay: Cell cycle arrest in human T47D cells assessed as accumulation at G0/G1 phase at 0.75 uM treated 18 hrs post serum-starvation measured after 18 hrs in presence of fresh medium containing FBS by propidium iodide staining based flow cytometry (reference value: 60.3%); type: functional
A549 [4] = assay: Cell cycle arrest in human A549 cells assessed as accumulation at G0/G1 phase at 1.6 uM treated 32 hrs post mimosine addition measured after 18 hrs in presence of fresh medium by propidium iodide staining based flow cytometry (reference value: 58%); type: functional
A549 [5] = assay: Cell cycle arrest in human A549 cells assessed as ratio of G1 to S phase at 1.6 uM treated 32 hrs post mimosine addition measured after 18 hrs in presence of fresh medium by propidium iodide staining based flow cytometry (reference value: 2.5); type: functional
MDA-MB-468 = assay: Cell cycle arrest in human MDA-MB-468 cells assessed as ratio of G1 to S phase at 10.85 uM measured after 18 hrs by propidium iodide staining based flow cytometry (reference value: 2.17); type: functional
A549 [6] = assay: Cell cycle arrest in human A549 cells assessed as accumulation at G0/G1 phase at 0.8 uM measured after 18 hrs by propidium iodide staining based flow cytometry (reference value: 58%); type: functional
A549 [7] = assay: Cell cycle arrest in human A549 cells assessed as accumulation at S phase at 1.6 uM measured after 18 hrs by propidium iodide staining based flow cytometry (reference value: 21%); type: functional
T47D [8] = assay: Cell cycle arrest in human T47D cells assessed as ratio of G1 to S phase at 1.5 uM measured after 18 hrs by propidium iodide staining based flow cytometry (reference value: 2.65); type: functional
[9] = target: T1, Cyclin-dependent kinase 4/cyclin D1 (Homo sapiens); assay: Inhibition of CDK4/cyclin D1 in human T47D cells assessed as reduction in phosphorylation of pRb at Ser807/11 residues at 0.75 uM measured after 18 hrs by Western blot analysis; type: cell-based; procedure, shortened: as §1
CDK6/cyclin D1 = CDK6/cyclin D1 (Homo sapiens, UniProt Q00534); assay: Inhibition of CDK6/cyclin D1 (unknown origin) using RBER-CHKtide as substrate measured after 1 hr by ADP-glo luminescence assay; type: protein-complex assay
Sequence of CDK6/cyclin D1 (P24385 whole entry): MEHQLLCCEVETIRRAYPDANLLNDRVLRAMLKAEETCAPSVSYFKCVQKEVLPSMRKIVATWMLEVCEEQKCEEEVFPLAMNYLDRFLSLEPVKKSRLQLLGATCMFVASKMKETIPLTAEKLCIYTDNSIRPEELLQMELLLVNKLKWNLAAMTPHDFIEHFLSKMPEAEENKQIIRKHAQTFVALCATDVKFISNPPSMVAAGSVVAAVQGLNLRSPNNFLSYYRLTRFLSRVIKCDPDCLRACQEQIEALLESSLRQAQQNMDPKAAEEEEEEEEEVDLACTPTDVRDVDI
Sequence of CDK6/cyclin D1 (Q00534 whole entry): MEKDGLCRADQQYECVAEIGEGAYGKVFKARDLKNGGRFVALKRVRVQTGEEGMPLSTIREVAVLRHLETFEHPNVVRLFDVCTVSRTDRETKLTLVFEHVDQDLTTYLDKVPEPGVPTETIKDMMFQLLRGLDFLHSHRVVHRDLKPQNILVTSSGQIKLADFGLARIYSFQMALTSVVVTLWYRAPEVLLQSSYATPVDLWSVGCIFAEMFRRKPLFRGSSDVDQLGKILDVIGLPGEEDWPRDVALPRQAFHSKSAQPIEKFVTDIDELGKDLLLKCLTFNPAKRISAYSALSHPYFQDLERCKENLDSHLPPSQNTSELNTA
Procedure, shortened: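 ADP-Glo kinase assay with 200 ng Cdk-cyclin enzyme, ATP (125 µM in 2.5x mix) and 25 µg substrate (RBCTF or RBER-CHKtide, per Cdk). Buffer: Tris, MgCl2, BSA, DTT, MnCl2 cofactor, DMSO. Reaction 1 h at 21°C; ADP-Glo 40 min, then detection reagent 40 min. Luminescence read. IC50 by 4-parameter fit; three independent experiments.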

inhibition [1]: 95% | inhibition [2]: Active | inhibition [9]: inactive | IC50 (CDK6/cyclin D1): > 100 µM
Compound: O=C(COc1ccc(-c2nc3ccccc3c(=O)[nH]2)cc1)Nc1cccc(Cl)c1
Activity (Calu-1): -0.8% | Activity (T47D [3]): 77% | Activity (A549 [4]): 12% | Ratio (A549 [5]): 0.6 | Ratio (MDA-MB-468): 3.46 | Activity (A549 [6]): 65% | Activity (A549 [7]): 16% | Ratio (T47D [8]): 12
